pIC50: −log10 of the molar value. One block for each molecule: values may come before it. The source made the active and inactive calls. The calls are words filed in the database; no cut-off is given here.
Assays:
HL-60 [1] = experiment: Induction of apoptosis in p53-deficient human HL60 cells assessed as post-apoptotic cells at 50 uM after 6 hrs by FITC-conjugated annexinV/PI-based flow cytometric analysis (reference value: 1 %); assay type: functional
In short: (§1)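 HL-60 cells incubated with each analog at 50 µM for 6 h, stained with annexin V-FITC/propidium iodide and analysed by flow cytometry. Lower right quadrant is apoptotic, upper right post-apoptotic, upper left necrotic. Three experiments, with representative dot plots shown.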

HL-60 [2] = experiment: Induction of apoptosis in p53-deficient human HL60 cells assessed as apoptotic cells at 50 uM after 6 hrs by FITC-conjugated annexinV/PI-based flow cytometric analysis (reference value: 5 %); assay type: functional; in short: as §1
DU-145 = experiment: Anticancer activity against human DU145 cells assessed as growth inhibition at 50 uM after 48 hrs by SRB assay; assay type: functional; conditions: DU-145, 48 h, read-out: GI
In short: (§2)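 Cells exposed to test compounds at 50 µM for 48 h. Read-out is percent growth inhibition, with SEM given. 5-Fluorouracil and adriamycin serve as reference agents.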

HL-60 [3] = experiment: Induction of necrosis in p53-deficient human HL60 cells at 50 uM after 6 hrs by FITC-conjugated annexinV/PI-based flow cytometric analysis; assay type: functional, cell-based; in short: as §1
PC-3 = experiment: Anticancer activity against human PC3 cells assessed as growth inhibition at 50 uM after 48 hrs by SRB assay; assay type: functional; conditions: PC-3, 48 h, read-out: GI; in short: as §2
HL-60 [4] = experiment: Induction of apoptosis in p53-deficient human HL60 cells assessed as DNA fragmentation at 50 uM after 6 hrs by agarose gel electrophoresis; assay type: functional, cell-based
In short: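 2 × 10⁶ HL-60 cells treated with derivatives at 50 µM for 6 h, then scored for an apoptotic DNA ladder of 180–200 bp fragments or multiples. The positive control is 4 µM camptothecin for 6 h.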

HEp-2 = experiment: Anticancer activity against human Hep2 cells assessed as growth inhibition at 50 uM after 48 hrs by SRB assay; assay type: functional; conditions: HEp-2, 48 h, read-out: GI; in short: as §2
HT-29 = experiment: Anticancer activity against human HT-29 cells assessed as growth inhibition at 50 uM after 48 hrs by SRB assay; assay type: functional; conditions: HT-29, 48 h, read-out: GI; in short: as §2
COLO 205 = experiment: Anticancer activity against human COLO205 cells assessed as growth inhibition at 50 uM after 48 hrs by SRB assay; assay type: functional; conditions: COLO 205, 48 h, read-out: GI; in short: as §2
HL-60 [5] = experiment: Induction of autophagy in p53-deficient human HL60 cells at 50 uM after 6 hrs by acridine orange staining; assay type: functional, cell-based
In short: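 Autophagy scored by flow cytometry of HL-60 cells stained with acridine orange after 6 h exposure.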

SW-620 = experiment: Anticancer activity against human SW620 cells assessed as growth inhibition at 50 uM after 48 hrs by SRB assay; assay type: functional; conditions: SW-620, 48 h, read-out: GI; in short: as §2
HL-60 [6] = experiment: Anticancer activity against human HL60 cells after 48 hrs by MTT assay; assay type: functional, cell-based; conditions: HL-60, 48 h
In short: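 Cell proliferation measured by MTT. Cells are incubated with each analog for 48 h at the indicated concentrations, then MTT reduction is read as an index of viability. OD of the untreated control is taken as 100% viability, and IC50 is derived from this.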

SMILES: CC[C@@]1(O)C(=O)OCc2c1cc1n(c2=O)Cc2cc3ccccc3nc2-1 [CAMPTOTHECIN]
Activity (HL-60 [1]): 7%
Activity (HL-60 [2]): 18%

SMILES: C[C@H]1[C@H](C)CC[C@]2(C)CC[C@]3(C)C(=CC[C@@H]4[C@@]5(C)CC[C@@H](O)[C@](C)(C(=O)O)[C@@H]5CC[C@]43C)[C@H]12 [BOSWELLIC ACID]
inhibition of growth at 50 µM (DU-145): 92%
Activity (HL-60 [1]): 34%
Activity (HL-60 [3]): inactive
inhibition of growth at 50 µM (PC-3): 100%
inhibition of growth at 50 µM (HEp-2): 43%
inhibition of growth at 50 µM (HT-29): 66%
inhibition of growth at 50 µM (COLO 205): 85%
Activity (HL-60 [2]): 20%
Activity (HL-60 [5]): inactive
inhibition of growth at 50 µM (SW-620): 64%
pIC50 (HL-60 [6]): 4.82

SMILES: CCC(=O)O[C@@H]1CC[C@@]2(C)[C@@H](CC[C@]3(C)[C@@H]2C(=O)C=C2[C@@H]4[C@@H](C)[C@H](C)CC[C@]4(C)CC[C@]23C)[C@@]1(C)C(=O)O
inhibition of growth at 50 µM (DU-145): 25%
Activity (HL-60 [1]): 17%
Activity (HL-60 [3]): inactive
inhibition of growth at 50 µM (PC-3): 64%
Activity (HL-60 [4]): Active
inhibition of growth at 50 µM (HEp-2): 69%
inhibition of growth at 50 µM (HT-29): 89%
inhibition of growth at 50 µM (COLO 205): 87%
Activity (HL-60 [2]): 21%
Activity (HL-60 [5]): inactive
inhibition of growth at 50 µM (SW-620): 85%
pIC50 (HL-60 [6]): 4.80

SMILES: CC(=O)O[C@H]1CC[C@@]2(C)[C@@H](CC[C@]3(C)[C@@H]2CC=C2[C@@H]4[C@@H](C)[C@H](C)CC[C@]4(C)CC[C@]23C)[C@@]1(C)C(=O)O
inhibition of growth at 50 µM (DU-145): 87%
inhibition of growth at 50 µM (PC-3): 56%
inhibition of growth at 50 µM (HEp-2): 42%
inhibition of growth at 50 µM (HT-29): 31%
inhibition of growth at 50 µM (COLO 205): 32%
inhibition of growth at 50 µM (SW-620): 35%

Further lines, with some results ahead:

pIC50 (HL-60 [6]): 4.89
SMILES: CCC(=O)O[C@@H]1CC[C@@]2(C)[C@@H](CC[C@]3(C)[C@@H]2CC=C2[C@@H]4[C@@H](C)[C@H](C)CC[C@]4(C)CC[C@]23C)[C@@]1(C)C(=O)O
inhibition of growth at 50 µM (DU-145): 91%
Activity (HL-60 [1]): 24%
Activity (HL-60 [3]): inactive
inhibition of growth at 50 µM (PC-3): 93%
Activity (HL-60 [4]): Active
inhibition of growth at 50 µM (HEp-2): 86%
inhibition of growth at 50 µM (HT-29): 93%
inhibition of growth at 50 µM (COLO 205): 84%
Activity (HL-60 [2]): 23%
Activity (HL-60 [5]): inactive
inhibition of growth at 50 µM (SW-620): 94%

pIC50 (HL-60 [6]): 4.85
SMILES: CCCC(=O)O[C@@H]1CC[C@@]2(C)[C@@H](CC[C@]3(C)[C@@H]2CC=C2[C@@H]4[C@@H](C)[C@H](C)CC[C@]4(C)CC[C@]23C)[C@@]1(C)C(=O)O
inhibition of growth at 50 µM (DU-145): 89%
Activity (HL-60 [1]): 13%
Activity (HL-60 [3]): inactive
inhibition of growth at 50 µM (PC-3): 77%
Activity (HL-60 [4]): Active
inhibition of growth at 50 µM (HEp-2): 94%
inhibition of growth at 50 µM (HT-29): 95%
inhibition of growth at 50 µM (COLO 205): 88%
Activity (HL-60 [2]): 31%
Activity (HL-60 [5]): inactive
inhibition of growth at 50 µM (SW-620): 93%

pIC50 (HL-60 [6]): 4.92
SMILES: CCC(=O)O[C@H]1CC[C@@]2(C)[C@@H](CC[C@]3(C)[C@@H]2CC=C2[C@@H]4[C@@H](C)[C@H](C)CC[C@]4(C)CC[C@]23C)[C@@]1(C)C(=O)O
inhibition of growth at 50 µM (DU-145): 88%
Activity (HL-60 [1]): 20%
Activity (HL-60 [3]): inactive
inhibition of growth at 50 µM (PC-3): 95%
Activity (HL-60 [4]): Active
inhibition of growth at 50 µM (HEp-2): 87%
inhibition of growth at 50 µM (HT-29): 92%
inhibition of growth at 50 µM (COLO 205): 86%
Activity (HL-60 [2]): 18%
Activity (HL-60 [5]): inactive
inhibition of growth at 50 µM (SW-620): 89%

Source: ChEMBL document CHEMBL1932969, “Acyl derivatives of boswellic acids as inhibitors of NF-κB and STATs” (Bioorg Med Chem Lett, 2012)
